Source: ChEMBL document CHEMBL1127349, “6,7,8,9-Tetrahydro-N,N-di-n-propyl-3H-benzindol-8-amines. Derivatives as potent and orally active serotonin 5-HT1A receptor agonists” (J Med Chem, 1994)
Calls of active or inactive are those of the source. The rule behind the calls is not given here.

What was measured:
[1] = target: T1, 5-hydroxytryptamine receptor 1A (Rattus norvegicus, UniProt P19327); experiment: Displacement of the radioligand [3H]8-OH-DPAT from 5-hydroxytryptamine 1A receptor
T1 sequence (P19327 whole entry): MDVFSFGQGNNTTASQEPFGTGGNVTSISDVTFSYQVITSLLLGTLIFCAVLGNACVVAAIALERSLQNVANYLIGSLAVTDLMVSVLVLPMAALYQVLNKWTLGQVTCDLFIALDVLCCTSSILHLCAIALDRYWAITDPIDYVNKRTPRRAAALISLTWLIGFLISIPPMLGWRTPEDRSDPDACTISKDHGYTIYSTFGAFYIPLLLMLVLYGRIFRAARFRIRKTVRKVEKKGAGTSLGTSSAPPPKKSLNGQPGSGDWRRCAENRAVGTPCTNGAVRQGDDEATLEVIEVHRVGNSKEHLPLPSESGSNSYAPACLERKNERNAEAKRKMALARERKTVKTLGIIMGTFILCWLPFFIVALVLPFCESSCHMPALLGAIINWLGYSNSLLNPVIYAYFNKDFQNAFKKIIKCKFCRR
Method in brief: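 Rat whole brain minus brain stem and cerebellum, washed membranes in 50 mM Tris pH 8.0 with 120 mM NaCl, 4 mM CaCl2, 4 mM MgCl2, 10 μM pargyline. Nonspecific with 10 μM 5-HT. IC50 by semilog linear regression, Ki via Cheng–Prusoff; 3–7 experiments, triplicates.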

D(2) dopamine receptor = D(2) dopamine receptor (Rattus norvegicus, UniProt P61169); experiment: Displacement of the radioligand [3H]spiperone from D2 receptor
D(2) dopamine receptor, sequence (P61169 whole entry): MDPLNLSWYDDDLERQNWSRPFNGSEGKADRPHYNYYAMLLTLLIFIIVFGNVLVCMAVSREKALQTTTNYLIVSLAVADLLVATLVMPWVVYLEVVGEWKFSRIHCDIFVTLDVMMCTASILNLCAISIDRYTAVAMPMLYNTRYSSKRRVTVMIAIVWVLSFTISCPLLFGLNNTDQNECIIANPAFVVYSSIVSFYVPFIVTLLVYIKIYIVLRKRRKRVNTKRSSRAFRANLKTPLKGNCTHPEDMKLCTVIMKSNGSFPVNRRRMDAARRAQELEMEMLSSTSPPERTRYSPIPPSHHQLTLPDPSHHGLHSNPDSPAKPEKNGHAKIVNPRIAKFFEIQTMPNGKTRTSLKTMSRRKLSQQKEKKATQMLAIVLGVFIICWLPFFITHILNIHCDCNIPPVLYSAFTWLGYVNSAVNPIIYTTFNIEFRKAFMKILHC
Method in brief: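 Rat striatal membranes in 50 mM potassium phosphate buffer, incubated with 0.5 nM [3H]spiperone (3 mg tissue) 10 min at 37 °C. Nonspecific binding defined with 10 μM 6,7-ADTN. IC50 converted to Ki by Cheng–Prusoff; 3–7 experiments, each concentration in triplicate.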

Rattus norvegicus [2] = organism: Rattus norvegicus; experiment: The concentration yielding a half maximal decrease of the 5-HTP was determined in rat brain striatum.; type: functional
Rattus norvegicus [3] = experiment: The concentration yielding a half maximal decrease of the DOPA was determined in rat brain hemispheres; Inactive at 3.1 umol/kg; type: functional, organism-based
Method in brief: (§1)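 Reserpine-pretreated (5 mg/kg sc, 18 h) male Sprague-Dawley rats, 200–300 g; compounds in saline given sc. DOPA and 5-HTP in limbic system, striatum and hemispheres measured by HPLC with electrochemical detection. Dose–response curves of 4–6 doses (n = 4) per area, fitted to variable-slope sigmoid on log data to give ED50.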

Rattus norvegicus [4] = experiment: The concentration yielding a half maximal decrease of the DOPA was determined in rat brain striatum; Inactive at 3.1 umol/kg; type: functional, organism-based
Rattus norvegicus [5] = organism: Rattus norvegicus; experiment: The concentration yielding a half maximal decrease of the 5-HTP was determined in rat brain hemispheres.; type: functional
Rattus norvegicus [6] = organism: Rattus norvegicus; experiment: The concentration yielding a half maximal decrease of the 5-HTP was determined in rat limbic system.; type: functional
Rattus norvegicus [7] = organism: Rattus norvegicus; experiment: The concentration yielding a half maximal decrease of the DOPA was determined in rat limbic system.; type: functional
Rattus norvegicus [8] = organism: Rattus norvegicus; experiment: Log concentration to inhibit 5-HTP accumulation was determined in rat brain hemispheres; type: functional; method in brief: as §1
Rattus norvegicus [9] = organism: Rattus norvegicus; experiment: Log concentration to inhibit 5-HTP accumulation was determined in rat limbic system; type: functional; method in brief: as §1
Rattus norvegicus [10] = organism: Rattus norvegicus; experiment: Log concentration to inhibit DOPA accumulation was determined in rat limbic system; type: functional; method in brief: as §1
Rattus norvegicus [11] = organism: Rattus norvegicus; experiment: Log concentration to inhibit 5-HTP accumulation was determined in rat brain striatum; type: functional; method in brief: as §1
Rattus norvegicus [12] = experiment: Motor activity was measured by motility testing on injecting the compound subcutaneously into rats at the dose of 12.5 umol/kg; type: functional
Method in brief: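 Rats given reserpine 5 mg/kg sc 18 h beforehand, then test compound sc in neck (n = 4). Placed singly in photocell motility meters straight after dosing; counts recorded for 30 min, gross behaviour observed throughout. Value as counts/30 min with SEM.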

Rattus norvegicus [13] = experiment: The concentration yielding a half maximal decrease of the DOPA was determined in rat limbic system; inactive at 50 umol/kg; type: functional, organism-based
Rattus norvegicus [14] = experiment: The concentration yielding a half maximal decrease of the 5-HTP was determined in rat limbic system; inactive at 50 umol/kg; type: functional, organism-based; method in brief: as §1
Rattus norvegicus [15] = experiment: The concentration yielding a half maximal decrease of the 5-HTP was determined in rat brain hemispheres; inactive at 50 umol/kg; type: functional, organism-based; method in brief: as §1
Rattus norvegicus [16] = experiment: The concentration yielding a half maximal decrease of the 5-HTP was determined in rat brain striatum; inactive at 50 umol/kg; type: functional, organism-based; method in brief: as §1
Rattus norvegicus [17] = experiment: The concentration yielding a half maximal decrease of the DOPA was determined in rat brain striatum; inactive at 50 umol/kg; type: functional, organism-based
Rattus norvegicus [18] = experiment: The concentration yielding a half maximal decrease of the DOPA was determined in rat brain hemispheres; inactive at 50 umol/kg; type: functional, organism-based; method in brief: as §1
Rattus norvegicus [19] = experiment: Motor activity was measured by motility testing on injecting the compound subcutaneously into rats at the dose of 0.02 umol/kg (1a) and 3.5 umol/kg (1b)
Rattus norvegicus [20] = experiment: The concentration yielding a half maximal decrease of the DOPA was determined in rat brain striatum; Partial response 50 umol/kg; type: functional, organism-based
[21] = Area under the curve after intravenous administration at a dose of 5 umol/kg; type: ADME; conditions: in vivo
Method in brief: (§2)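 Male Sprague-Dawley rats, iv dosing. Blood sampled at intervals up to 12 h, plasma drug levels by GC/MS with internal standard and a 2–1000 pmol/mL standard curve in blank blood. AUC from total area of concentration–time curve; iv n = 3 (table values SEM, n = 4–6).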

[22] = Maximum concentration in plasma after administration of 40 umol/kg dose perorally; type: ADME, organism-based; set-up: dose 40 umol/kg, route oral; conditions: po
Method in brief: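 Male Sprague-Dawley rats starved 18 h, dosed orally. Blood samples over up to 12 h, drug quantified by GC/MS against internal standard (2–1000 pmol/mL standard curve). Cmax read from concentration–time curve; SEM, n = 4–6.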

[23] = Maximum concentration in plasma after administration of 5 umol/kg dose intravenously; type: ADME, organism-based; set-up: dose 5 umol/kg, route intravenous; conditions: iv; method in brief: as §2
[24] = Bioavailability in rats after 2 mg/kg (i.v.) and 10 mg/kg (p.o.) administration; type: ADME, organism-based; conditions: rat, in vivo, po
[25] = Time taken to reach maximum concentration after administration of 40 umol/kg dose perorally; type: ADME, organism-based; conditions: in vivo, po
Method in brief: (§3)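 Male Sprague-Dawley rats, starved 18 h for the oral arm, dosed iv or po. Blood sampled at intervals up to 12 h. Compound measured by GC/mass spectrometry against an internal standard, with a standard curve over 2–1000 pmol/mL in blank blood. tmax read from concentration–time curves, n = 4–6.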

[26] = Time taken to reach maximum concentration after administration of 5 umol/kg dose intravenously; type: ADME, organism-based; conditions: in vivo, iv; method in brief: as §3
[27] = Half life in plasma after administration of 5 umol/kg dose intravenously; type: ADME, organism-based; conditions: iv; method in brief: as §2
Rattus norvegicus [28] = organism: Rattus norvegicus; experiment: The concentration yielding a half maximal decrease of the DOPA was determined in rat brain hemispheres; type: functional
Rattus norvegicus [29] = organism: Rattus norvegicus; experiment: Log concentration to inhibit DOPA accumulation was determined in rat brain hemispheres; type: functional; method in brief: as §1
Rattus norvegicus [30] = organism: Rattus norvegicus; experiment: Log concentration to inhibit DOPA accumulation was determined in rat brain striatum; type: functional; method in brief: as §1
Rattus norvegicus [31] = organism: Rattus norvegicus; experiment: The concentration yielding a half maximal decrease of the DOPA was determined in rat brain striatum.; type: functional
Rattus norvegicus [32] = organism: Rattus norvegicus; experiment: The concentration yielding a half maximal decrease of the 5-HTP was determined in rat brain striatum; type: functional; method in brief: as §1
Rattus norvegicus [33] = organism: Rattus norvegicus; experiment: The concentration yielding a half maximal decrease of the DOPA was determined in rat brain striatum; type: functional; method in brief: as §1
Rattus norvegicus [34] = organism: Rattus norvegicus; experiment: The concentration yielding a half maximal decrease of the 5-HTP was determined in rat brain hemispheres; type: functional; method in brief: as §1
Rattus norvegicus [35] = organism: Rattus norvegicus; experiment: The concentration yielding a half maximal decrease of the 5-HTP was determined in rat limbic system; type: functional; method in brief: as §1
Rattus norvegicus [36] = organism: Rattus norvegicus; experiment: The concentration yielding a half maximal decrease of the DOPA was determined in rat limbic system; type: functional
Rattus norvegicus [37] = experiment: The concentration yielding a half maximal decrease of the DOPA was determined in rat limbic system; inactive at 45 umol/kg; type: functional, organism-based
Rattus norvegicus [38] = experiment: The concentration yielding a half maximal decrease of the DOPA was determined in rat brain hemispheres; inactive at 45 umol/kg; type: functional, organism-based; method in brief: as §1
Rattus norvegicus [39] = experiment: The concentration yielding a half maximal decrease of the DOPA was determined in rat brain striatum; inactive at 45 umol/kg; type: functional, organism-based
Rattus norvegicus [40] = experiment: The concentration yielding a half maximal decrease of the DOPA was determined in rat limbic system; Partial response 50 umol/kg; type: functional, organism-based

SMILES	Ki [1]	Ki (D(2) dopamine receptor)	pED50 (Rattus norvegicus [8])	pED50 (Rattus norvegicus [9])	pED50 (Rattus norvegicus [10])	pED50 (Rattus norvegicus [11])	Activity (Rattus norvegicus [12])	ED50 (Rattus norvegicus [14])	ED50 (Rattus norvegicus [15])	ED50 (Rattus norvegicus [16])	ED50 (Rattus norvegicus [18])	Counts/30 min (Rattus norvegicus [19])	further results
CCCN(CCC)[C@@H]1CCc2ccc3[nH]cc(C#N)c3c2C1	2.7 nM	419 nM	6.85	7.03	5.78	7.44	–	–	–	–	–	–	ED50 (Rattus norvegicus [2]): 0.036 µmol/kg; ED50 (Rattus norvegicus [3]): inactive; ED50 (Rattus norvegicus [4]): inactive; ED50 (Rattus norvegicus [5]): 0.14 µmol/kg; ED50 (Rattus norvegicus [6]): 0.092 µmol/kg; ED50 (Rattus norvegicus [7]): 1.65 µmol/kg
CCCN(CCC)[C@H]1CCc2ccc3[nH]ccc3c2C1	–	–	–	–	–	–	29 Counts 30min-1	–	–	–	–	–	–
CCCN(CCC)C1CCc2ccc3c(C=O)c[nH]c3c2C1 (stereo not drawn)	6720 nM	> 16000 nM	–	–	–	–	–	inactive	inactive	inactive	inactive	7	ED50 (Rattus norvegicus [13]): inactive; ED50 (Rattus norvegicus [17]): inactive
CCCN(CCC)C1CCc2ccc3[nH]cc(CC(F)(F)F)c3c2C1 (stereo not drawn)	182 nM	796 nM	–	–	–	–	10 Counts 30min-1	inactive	inactive	inactive	inactive	–	ED50 (Rattus norvegicus [13]): inactive; ED50 (Rattus norvegicus [20]): Weak activity
CCCN(CCC)C1CCc2ccc3[nH]cc(C#N)c3c2C1 (stereo not drawn)	1.8 nM	439 nM	6.35	6.77	5.98	6.65	317 Counts 30min-1	–	–	–	–	–	AUC [21]: 1115 pM/kg; Cmax [22]: 1500 nM; Cmax [23]: 1730 nM; bioavailability [24]: 54%; Tmax [25]: 2.25 h; Tmax [26]: 2 min; half-life [27]: 1.5 h; ED50 (Rattus norvegicus [2]): 0.22 µmol/kg; ED50 (Rattus norvegicus [28]): 5.2 µmol/kg; ED50 (Rattus norvegicus [5]): 0.45 µmol/kg; ED50 (Rattus norvegicus [6]): 0.17 µmol/kg; ED50 (Rattus norvegicus [7]): 1.05 µmol/kg; pED50 (Rattus norvegicus [29]): 5.29; pED50 (Rattus norvegicus [30]): 5.49; ED50 (Rattus norvegicus [31]): 3.2 µmol/kg
CCCN(CCC)C1CCc2cc3c(C=O)c[nH]c3cc2C1 (stereo not drawn)	4720 nM	700 nM	4.87	4.88	4.78	4.74	–	–	–	–	inactive	172	ED50 (Rattus norvegicus [32]): 18 µmol/kg; ED50 (Rattus norvegicus [33]): 16.7 µmol/kg; ED50 (Rattus norvegicus [34]): 14 µmol/kg; ED50 (Rattus norvegicus [35]): 13 µmol/kg; ED50 (Rattus norvegicus [36]): 27.8 µmol/kg
CCCN(CCC)C1CCc2cccc(O)c2C1 (stereo not drawn) [8-OH-DPAT]	–	–	–	–	–	–	–	–	–	–	–	66	ED50 (Rattus norvegicus [37]): inactive; ED50 (Rattus norvegicus [38]): inactive; ED50 (Rattus norvegicus [39]): inactive
CCCN(CCC)C1CCc2ccc3c(c2C1)N(C=O)CC3 (stereo not drawn)	550 nM	> 16000 nM	–	–	–	–	–	inactive	inactive	inactive	inactive	–	ED50 (Rattus norvegicus [40]): Weak activity; ED50 (Rattus norvegicus [20]): Weak activity
